TRPC6 inh: blocks the mouse TRPC6 cation channel | Q61143 | HEK293-TRPC6, membrane potential dye, ACh-evoked depolarization; active compounds read low | B-score at 10 µM | 1.1% of 310,000 active | AID 2553;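 active = B-score under library mean minus 3 SD, initial fluorescence not abnormally high, positive integrated signal ratio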;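 note: B-score derived from integrated fluorescence ratio over the kinetic read; more negative B-score means stronger inhibition of depolarization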
Target sequence (Q61143 whole entry, looked up): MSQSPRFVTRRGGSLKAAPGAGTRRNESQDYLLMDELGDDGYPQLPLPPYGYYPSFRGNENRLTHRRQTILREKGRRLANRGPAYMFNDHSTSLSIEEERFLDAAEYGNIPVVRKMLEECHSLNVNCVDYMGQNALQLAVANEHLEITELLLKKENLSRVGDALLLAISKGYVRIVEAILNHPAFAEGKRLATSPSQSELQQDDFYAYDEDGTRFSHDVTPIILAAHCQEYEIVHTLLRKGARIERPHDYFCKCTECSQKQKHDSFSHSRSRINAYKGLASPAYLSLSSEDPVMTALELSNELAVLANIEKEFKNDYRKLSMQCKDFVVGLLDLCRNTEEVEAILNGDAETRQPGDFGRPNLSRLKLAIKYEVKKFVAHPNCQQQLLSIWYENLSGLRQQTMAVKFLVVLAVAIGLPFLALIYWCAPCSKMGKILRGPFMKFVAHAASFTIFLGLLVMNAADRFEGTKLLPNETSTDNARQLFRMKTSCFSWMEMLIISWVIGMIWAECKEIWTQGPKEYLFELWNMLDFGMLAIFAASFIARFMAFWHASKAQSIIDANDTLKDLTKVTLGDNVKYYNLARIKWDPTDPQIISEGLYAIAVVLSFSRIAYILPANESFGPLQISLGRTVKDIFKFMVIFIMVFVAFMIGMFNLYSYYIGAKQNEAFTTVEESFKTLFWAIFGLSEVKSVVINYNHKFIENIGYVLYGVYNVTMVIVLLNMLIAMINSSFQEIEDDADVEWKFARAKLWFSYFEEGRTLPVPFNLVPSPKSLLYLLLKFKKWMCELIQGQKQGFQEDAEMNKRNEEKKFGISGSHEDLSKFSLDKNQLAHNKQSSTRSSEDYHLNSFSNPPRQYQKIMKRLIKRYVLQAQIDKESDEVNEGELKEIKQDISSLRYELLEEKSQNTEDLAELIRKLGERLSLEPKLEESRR
TRPC6 activator: mouse TRPC6 channel activation; Q61143; HEK293-TRPC6 membrane potential dye fluorescence; active compounds read high; B-score at 10 µM; 0.13% of 310,000 active; AID 2550;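 active = B-score of the integrated fluorescence ratio above library mean plus 3 SD, and starting fluorescence ratio within library mean plus 5 SD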;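 note: higher score means more depolarization so channel activation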
TRPC4 PAM: allosteric potentiators of mouse TRPC4 channel. Q9QUQ5. HEK293 TRPC4beta/mu-opioid, DAMGO EC20, Fluo-4 Ca2+ flux; active compounds read high. B-score at 10 µM. 0.42% of 310,000 active;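 active = B-score of calcium response area above 5 SD of library B-scores, with initial fluorescence ratio within 5 SD of library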;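 note: B-score of integrated fluorescence ratio over time as area under calcium response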
TRPC4 act: TRPC4 (mouse) channel activation; Q9QUQ5; HEK293 TRPC4beta/mu-opioid, Fluo4 calcium fluorescence; active compounds read high; B-score at 10 µM; 0.49% of 310,000 active; AID 2237;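 active = B-score above 5 SD of library B-scores, and initial fluorescence ratio not above library mean plus 5 SD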;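 note: positive B-score marks a calcium rise read as TRPC4 activation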
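Assay system: HEK293 stable line with TRPC4beta plus mu-opioid receptor; schedule: 45 min room-temperature Fluo4 loading, 110 s read; technique: kinetic Fluo4 calcium fluorescence; evaluation: integrated baseline-normalised fluorescence ratio, converted to per-well B score; controls: buffer (low) and maximal DAMGO (high)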
TRPC4 inh: inhibitors of mouse TRPC4 channel. B-score at 10 µM. HEK293 TRPC4beta/mu-opioid, DAMGO-evoked Fluo4 calcium flux; active compounds read low. AID 2247. 0.39% of 300,000 active. Q9QUQ5;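 active = B-score over 3 SD under the library average, no early fluorescence shift, positive overall ratio signal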
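Assay system – HEK293 line stably carrying TRPC4beta and mu-opioid receptor · Doses – single dose · Detection – Fluo4 calcium-dye fluorescence, kinetic read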
TRPC4 sel inh 2: mouse TRPC4 off-target activity of TRPC6 inhibitors, second screen. shares compounds with TRPC6 inh. HEK293 TRPC4/MOR, membrane potential dye fluorescence; channel activated by saturating DAMGO dose. inhibition, % at 10 µM. 42% of 920 active. AID 2776;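 active = compounds whose fluorescence signal differed from control wells by over 3 SD, either direction, in both duplicate plates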
TRPC4 spec: tests whether TRPC6 inhibitors also affect mouse TRPC4; AID 2777; activity change, negative = inhibition, % at 10 µM; 61% of 920 active; shares compounds with TRPC6 inh; HEK293 TRPC4/mu-opioid, membrane potential fluorescence;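 active = rise or fall in signal beyond 3 SD of buffer-only wells in both replicate plates, either sign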;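 note: integrated kinetic ratio of fluorescence range over baseline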
HEK293 MPD ctr 2-1: second check of TRPC6 inhibitor effects in parental HEK293 cells. shares compounds with TRPC6 inh. parental HEK293 membrane potential dye fluorescence; maximal acetylcholine challenge after compound addition. signal change vs control, % at 10 µM. 31% of 920 active;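 active = membrane potential signal moving either way by over 3 SD of the maximum-effect control, in both duplicate plates, meaning non-specific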
HEK293 MPD ctr-1: checks TRPC6 inhibitor effects in parental HEK293 cells; 60% of 920 active; shares compounds with TRPC6 inh; parental HEK293 membrane potential dye fluorescence; membrane potential signal change, % at 10 µM;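 active = membrane potential signal shifting up or down by more than 3 SD of buffer-only wells, on both duplicate plates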
HEK293 MPD ctr-2: parental HEK293 nonspecific activity of TRPC6 modulators | shares compounds with TRPC6 inh | membrane potential dye fluorescence | membrane potential signal change, % at 10 µM | 51% of 2,400 active | AID 488924;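 active = membrane potential signal moves up or down beyond 5 SD from buffer-only wells, on both duplicate plates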
HEK293 MPD ctr 2-2: second check of TRPC6 modulator effects in parental HEK293 cells | inhibition, % at 10 µM | 14% of 2,400 active | membrane potential dye fluorescence; after compound, maximal acetylcholine stimulation | shares compounds with TRPC6 inh;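 active = membrane potential signal drops by more than 5 SD from the mean control signal, in both duplicate plates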;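 note: plate controls were acetylcholine ECmax control wells for no effect and buffer only wells for full effect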
TRPC4/MOR mod: selectivity of TRPC6 modulators against mouse TRPC4. 69% of 2,400 active. shares compounds with TRPC6 inh. percent change from control (negative = decrease, positive = increase), % at 10 µM. HEK293 TRPC4/mu-opioid, membrane potential fluorescence;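 active = membrane potential signal moved up or down beyond 5 SD of buffer control wells, in both duplicate plates, actives on both sides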;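 note: plate controls were assay buffer wells for no effect and DAMGO maximal-effect wells for full effect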
TRPC4 ctr inh 2: mouse TRPC4 off-target activity of TRPC6 modulators, second screen | shares compounds with TRPC6 inh | HEK293 TRPC4/mu-opioid, membrane potential dye fluorescence; stimulated with maximal-effect DAMGO | inhibition, % at 10 µM | 55% of 2,400 active;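 active = drop in membrane potential signal beyond 5 SD of the control wells in both duplicate plates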;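 note: TRPC4 counter screen for TRPC6 hits run under conditions tuned for TRPC6 not TRPC4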
TRPC6 inh conf: mouse TRPC6 inhibitor confirmation. shares compounds with TRPC6 inh. 43% of 3,300 active. inhibition, % at 10 µM. HEK293-TRPC6, membrane potential dye, ACh-evoked depolarization;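 active = fluorescence ratio falls more than 5 SD below the full-stimulation control mean, in both duplicate runs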;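 note: integrated fluorescence ratio of peak minus minimum over baseline after agonist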
TRPC6 act conf: mouse TRPC6 activator confirmation | shares compounds with TRPC6 inh | activation, % at 10 µM | HEK293-TRPC6 membrane potential dye fluorescence, FDSS | AID 488961 | 11% of 2,800 active;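 active = ratio signal rise beyond 5 SD above unstimulated control wells' mean, seen in both duplicate runs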;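 note: plate controls were buffer EC0 wells for no effect and acetylcholine ECmax response for full effect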
The depositor's hits bear a star. Only some compounds are listed: those with a hit (about 2.3% of all), similar ones and a draw of the others.

How did Cc1ccc(C(=O)N2CC(=O)Nc3ccc(C)cc3C2c2ccccc2)cc1 (stereo unspecified) do in these assays?
TRPC6 inh: inactive; TRPC6 activator: inactive; TRPC4 PAM: inactive; TRPC4 act: inactive; TRPC4 inh: inactive

What do the screens show for `O=C(NC(=S)Nc1ccccc1F)C1CCCCC1`?
TRPC6 inh: inactive; TRPC6 activator: inactive; TRPC4 PAM: inactive; TRPC4 act: inactive; TRPC4 inh: inactive

Results for CCCN1CCC(NC(=O)c2cccc(Oc3ccccc3)c2)CC1 ?
TRPC6 inh: inactive; TRPC6 activator: inactive; TRPC4 PAM: inactive; TRPC4 act: inactive; TRPC4 inh: inactive

What do the screens show for `COc1ccccc1C(CNC(=O)C(C)(C)Oc1ccc(Cl)cc1)N1CCCC1` (stereo unspecified)?
TRPC6 inh: -5.73*; TRPC6 activator: inactive; TRPC4 PAM: inactive; TRPC4 act: inactive; TRPC4 inh: inactive; HEK293 MPD ctr-2: 194.0%*; HEK293 MPD ctr 2-2: inactive; TRPC4/MOR mod: 33.0%*; TRPC4 ctr inh 2: 41.5%*; TRPC6 inh conf: 52.5%*

Results for Cc1ccc(OCC(=O)Nc2ccc(C)c(S(=O)(=O)N3CCCCC3)c2)c([N+](=O)[O-])n1 ?
TRPC6 inh: inactive; TRPC6 activator: inactive; TRPC4 PAM: inactive; TRPC4 act: inactive; TRPC4 inh: inactive

What do the screens show for `COc1ccc(Nc2ccnc3ccccc23)cc1`?
TRPC6 inh: -8.46*; TRPC6 activator: inactive; TRPC4 PAM: inactive; TRPC4 act: inactive; TRPC4 inh: inactive; TRPC4 sel inh 2: 54.5%*; TRPC4 spec: -24.7%*; HEK293 MPD ctr 2-1: inactive; HEK293 MPD ctr-1: -284.0%*; TRPC6 inh conf: 53.8%*; TRPC6 act conf: inactive

How did COc1ccc(CNCC(O)COc2cccc3c2OC(C)(C)C3)cc1 (stereo unspecified) do in these assays?
TRPC6 inh: inactive; TRPC6 activator: inactive; TRPC4 PAM: inactive; TRPC4 act: inactive; TRPC4 inh: inactive

What do the screens show for `COc1cccc(CN2CCN(CCCc3ccccc3)C(CCO)C2)c1OC` (stereo unspecified)?
TRPC6 inh: inactive; TRPC6 activator: inactive; TRPC4 PAM: inactive; TRPC4 act: inactive; TRPC4 inh: inactive
